Experimental data collected from several papers.
Target: Cytoplasmic tyrosine-protein kinase BMX (BMX, Homo sapiens, UniProt P51813)

Compound	test	conditions	endpoint	result
Cn1c2c(Cl)c(Cl)ccc2c2cc[nH]c(=O)c21	thermal stability, DSF	10 µM	ΔTm	0 °C
C=CC(=O)Nc1cc(Nc2nccc(Nc3cc(Cl)c(F)cc3C(C)(C)O)n2)c(OC)cc1N1CC[C@@H](N(C)C)C1	enzyme activity, inhibitor	1 µM	inhibition	80%
CN(c1ccnc(CNc2nc(Nc3ccc4c(c3)CC(=O)N4)ncc2C(F)(F)F)n1)S(C)(=O)=O	cell-free assay, competition with immobilised ligand	1 µM	remaining binding	80%
CC/C(=N\NC(=O)NCc1cccc(O)c1)c1ccc(O)c(C)c1O	enzyme activity, inhibitor	0.1 µM	inhibition	3%
O=C(Nc1ccc(Oc2ccc(F)cc2)cc1)N1CCc2ncccc2[C@H]1c1ccc(F)cc1	cell-free assay, competition with immobilised ligand	1 µM	remaining binding	100%
C[S+]([O-])c1ccc(-c2nc(-c3ccncc3)c(-c3ccc(F)cc3)[nH]2)cc1 (stereo not shown)	cell-free assay	0.5 µM	remaining signal	94.4%
CN(C)C1CCN(CC#Cc2nn(C3CCCC3)c3nc(NCc4ccccc4)ncc23)C1 (stereo not shown)	enzyme activity, inhibitor, FRET	10 µM	inhibition	14%
CC1=C(C#N)[C@@H](c2ccc3[nH]nc(C)c3c2)C(C#N)=C(c2ccc(Cl)cc2)N1	cell-free assay, competition with immobilised ligand	1 µM	remaining binding	100%
Cn1c2c(c3ccc(Cl)c(Cl)c31)C(C#N)C(C)(C)NC2=O (stereo not shown)	thermal stability, DSF	10 µM	ΔTm	-0.1 °C
Cc1ccc(NC(=O)c2ccc(C)c(C(F)(F)F)c2)cc1C#Cc1nn(C2CCC(O)CC2)c2ncnc(N)c12 (stereo not shown)	cell-free assay	10 µM	remaining signal	-1%
Nc1[nH]nc2nnc(-c3c(-c4ccccc4)nn4ccccc34)cc12	enzyme activity, inhibitor	0.5 µM	remaining activity	84.4%
c1ccc(N2CCN(Cc3nc4ccccc4[nH]3)CC2)nc1	cell-free assay, competition with immobilised ligand	1 µM	remaining binding	100%
N#CC1c2c([nH]c3c(Cl)c(Cl)ccc23)C(=O)NC12CCCCC2 (racemic)	thermal stability, DSF	10 µM	ΔTm	-0.1 °C
O=C(Nc1cnn(-c2csc(C(=O)NC3COC3)c2)c1)Nc1ccccc1Cl	enzyme activity, inhibitor	5 µM	remaining activity	106%
O=C(NCc1ncc(C(F)(F)F)cc1Cl)c1ccc2c(c1)C1(CCS(=O)(=O)CC1)[C@H](C1CC1)N2S(=O)(=O)c1ccc(F)cc1	cell-free assay, competition with immobilised ligand	1 µM	remaining binding	100%
Cn1c2c(c3ccccc31)C(C#N)C(C)(C)NC2=O (stereo not shown)	thermal stability, DSF	10 µM	ΔTm	-0.4 °C

Compound	test	conditions	endpoint	result
CCN(CC)CCNC(=O)c1c(C)[nH]c(/C=C2\C(=O)Nc3ccc(F)cc32)c1C	enzyme activity, inhibitor	10 µM	inhibition	41%
O=C1NC(=O)c2cc(Nc3ccc(F)cc3)c(Nc3ccc(F)cc3)cc21	cell-free assay	0.5 µM	remaining signal	95.3%
O=C(Nc1cnc(Oc2ccc(F)cc2)nc1)N1CCc2ncccc2[C@@H]1c1ccc(F)cc1	cell-free assay, competition with immobilised ligand	1 µM	remaining binding	94%
CC(C)[C@H](CO)Nc1nc(Nc2cc(N)cc(Cl)c2)c2ncn(C(C)C)c2n1	enzyme activity, inhibitor	0.5 µM	remaining activity	81.9%
CNC(=O)c1cc(Oc2ccc(NC(=O)Nc3ccc(Cl)c(C(F)(F)F)c3)cc2)ccn1	enzyme activity, inhibitor	0.3 µM	inhibition	-3%
C#Cc1cccc(Nc2ncnc3cc(OCCOC)c(OCCOC)cc23)c1	cell-free assay	0.5 µM	remaining signal	100%
Cn1cncc1C1=CN(c2ncnc3[nH]cnc23)CCS1	enzyme activity, inhibitor, radiometric	50 nM	inhibition	13.9%
CCC1(CC)NC(=O)c2c(c3ccc(Cl)c(Cl)c3n2C)C1C#N (stereo not shown)	thermal stability, DSF	10 µM	ΔTm	0.1 °C
COc1cc2ncnc(Nc3ccc(Oc4ccccc4)c(C)c3C)c2cc1OC	enzyme activity, inhibitor	1 µM	inhibition	1%
C[C@@H](N)[C@H]1CC[C@H](C(=O)Nc2ccncc2)CC1	enzyme activity, inhibitor	0.5 µM	remaining activity	91.2%
Nc1c(C(=O)NCc2ccc(C(=O)NCCCC3CCCCC3)cc2)cnn1-c1ccccc1	cell-free assay, competition with immobilised ligand	0.1 µM	remaining binding	100%
O=c1cc(-c2cccc3c2Sc2ccccc2S3)oc(N2CCOCC2)c1	enzyme activity, inhibitor	0.5 µM	remaining activity	112%
Cc1nc(N2CC[C@@H](O)C2)ncc1-c1cc(C(F)(F)F)cc2[nH]ncc12	cell-free assay, competition with immobilised ligand	1 µM	remaining binding	100%
Cc1ccc(Nc2nccc(N(C)c3ccc4c(C)n(C)nc4c3)n2)cc1S(N)(=O)=O	enzyme activity, inhibitor	0.3 µM	inhibition	8%
Fc1ccc(-c2nc3n(c2-c2ccncc2)CCS3)cc1	enzyme activity, inhibitor	0.5 µM	remaining activity	104%
